Assay results taken from ChEMBL document CHEMBL1250535, “Synthesis, anti-fungal and 1,3-β-D-glucan synthase inhibitory activities of caffeic and quinic acid derivatives” (Bioorg Med Chem, 2010).
In brackets after ≈: the same amount, converted by molar mass. Starred links: 1 amine or outer side, 2 acyl side, 3 side chain; linkers in the order of their positions; H or OH if unused. Positions of bridges follow the written chain, without caps; N, C: chain ends. Non-standard residues stand in square brackets, D forms with d. Residues, ends and D or L forms follow the SMILES beside them. *: point of attachment. Orn(4R-OH,5R-OH) = O=C([C@H](C[C@@H](O)[C@@H](O)N[*:3])N[*:1])[*:2]; hTyr(3S-OH,4S-OH) = N[C@H](C(=O)O)[C@H](O)[C@@H](O)c1ccc(O)cc1; Pro(3S-OH,4S-Me) = C[C@H]1CN[C@H](C(=O)O)[C@H]1O; Palmitoyl = CCCCCCCCCCCCCCCC(=O)*; Hyp = O=C(O)[C@@H]1C[C@@H](O)CN1

Assays:
Candida albicans = test: Antifungal activity against Candida albicans by NCCLS method; format: functional
Procedure, shortened: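 Broth dilution per NCCLS against Candida albicans NBRC 1594.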

Beta-1,3-glucan synthase = target: T1, Beta-1,3-glucan synthase (Candida albicans, UniProt O13383); test: Inhibition of Candida albicans 1,3 beta-D-glucan synthase
T1 sequence (O13383 whole entry): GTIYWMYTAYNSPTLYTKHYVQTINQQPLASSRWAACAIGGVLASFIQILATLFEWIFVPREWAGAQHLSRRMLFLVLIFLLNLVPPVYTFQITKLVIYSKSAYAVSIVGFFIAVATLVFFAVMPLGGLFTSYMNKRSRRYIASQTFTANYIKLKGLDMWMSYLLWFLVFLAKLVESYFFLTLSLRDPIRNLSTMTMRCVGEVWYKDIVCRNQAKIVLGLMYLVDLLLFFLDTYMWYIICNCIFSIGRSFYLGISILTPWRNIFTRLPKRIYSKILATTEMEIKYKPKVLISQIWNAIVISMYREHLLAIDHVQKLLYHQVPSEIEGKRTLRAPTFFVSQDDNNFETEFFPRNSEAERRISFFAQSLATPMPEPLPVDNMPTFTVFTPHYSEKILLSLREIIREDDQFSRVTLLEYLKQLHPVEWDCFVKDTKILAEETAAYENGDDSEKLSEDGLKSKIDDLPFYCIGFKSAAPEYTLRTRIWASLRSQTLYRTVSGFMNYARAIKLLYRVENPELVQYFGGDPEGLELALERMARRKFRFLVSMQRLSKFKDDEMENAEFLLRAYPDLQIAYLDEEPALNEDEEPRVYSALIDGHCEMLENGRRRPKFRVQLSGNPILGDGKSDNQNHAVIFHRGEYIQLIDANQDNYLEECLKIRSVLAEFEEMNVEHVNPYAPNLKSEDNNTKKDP
Procedure, shortened: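 Membrane-bound enzyme prepared from Candida albicans. Reaction mix: 50 mM Tris–HCl pH 7.5, 0.5 mM EDTA, 25 mM KF, GTPγS, 0.75% BSA, 5.0 mM UDP-Glc, with and without test compound. Started by adding enzyme, run 20 min at 30 °C, stopped by heating 10 min at 96 °C. Glucan formed quantified by a 1,3-β-D-glucan-dependent enzyme cascade (BGSTAR kit).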

Structure (SMILES) | MIC (Candida albicans) | IC50 (Beta-1,3-glucan synthase)
CCCCCCCCOc1ccc(NC(=O)C(NC(=O)[C@]2(O)C[C@@H](O)[C@@H](O)[C@H](O)C2)C(C)O)cc1 (some centres undefined) | > 129 µM | > 65 µM
CCCCCCCCOc1ccc(NC(=O)C(NC(=O)/C=C/c2ccc(O)c(O)c2)C(C)OC(C)(C)C)cc1 (centres undefined) | 15 µM (≈ 8.11 µg/mL) | 37 µM
CCCCCCCCOc1ccc(NC(=O)C(CCCN)NC(=O)[C@]2(O)C[C@@H](O)[C@@H](O)[C@H](OC(=O)/C=C/c3ccc(O)c(O)c3)C2)cc1 (some centres undefined) | 6 µM (≈ 4.03 µg/mL) | 15 µM
CCCCCCCCOc1ccc(NC(=O)C(CCCN)NC(=O)/C=C/c2ccc(O)c(O)c2)cc1 (centres undefined) | 4 µM (≈ 1.99 µg/mL) | 22 µM
CCCCCCCCCCCCCCCC(=O)N[C@H]1C[C@@H](O)[C@@H](O)NC(=O)[C@@H]2[C@@H](O)[C@@H](C)CN2C(=O)[C@H]([C@@H](C)O)NC(=O)[C@H]([C@H](O)[C@@H](O)c2ccc(O)cc2)NC(=O)[C@@H]2C[C@@H](O)CN2C(=O)[C@H]([C@@H](C)O)NC1=O [ACULEACIN A] (Palmitoyl-[Orn(4R-OH,5R-OH)]T[Hyp][hTyr(3S-OH,4S-OH)]T[Pro(3S-OH,4S-Me)]; lactam 1-C) | 0.23 µM (≈ 0.238 µg/mL) | 8 µM
CCCCCCCCOc1ccc(NC(=O)C(CC(=O)O)NC(=O)[C@]2(O)C[C@@H](O)[C@@H](O)[C@H](O)C2)cc1 (some centres undefined) | > 125 µM | > 63 µM
CCCCCCCCOc1ccc(NC(=O)C(CC(=O)OC(C)(C)C)NC(=O)/C=C/c2ccc(O)c(O)c2)cc1 (centres undefined) | 29 µM (≈ 16.1 µg/mL) | 58 µM
CCCCCCCCOc1ccc(NC(=O)[C@]2(O)C[C@@H](O)[C@@H](O)[C@H](O)C2)cc1 | 81 µM (≈ 32 µg/mL) | > 81 µM
CCCCCCCCOc1ccc(NC(=O)C(NC(=O)[C@]2(O)C[C@@H](O)[C@@H](O)[C@H](OC(=O)/C=C/c3ccc(O)c(O)c3)C2)C(C)O)cc1 (some centres undefined) | 12 µM (≈ 7.9 µg/mL) | > 49 µM
O=C(/C=C/c1ccc(O)c(O)c1)O[C@@H]1C[C@](O)(C(=O)O)C[C@@H](O)[C@H]1O [CHLOROGENIC ACID] | > 181 µM | > 90 µM
CCCCCCCCOc1ccc(NC(=O)C(CC(=O)O)NC(=O)/C=C/c2ccc(O)c(O)c2)cc1 (centres undefined) | 64 µM (≈ 31.9 µg/mL) | > 64 µM
CCCCCCCCOc1ccc(NC(=O)C(CCCNC(=O)OC(C)(C)C)NC(=O)/C=C/c2ccc(O)c(O)c2)cc1 (centres undefined) | 27 µM (≈ 16.1 µg/mL) | 52 µM
CCCCCCCCOc1ccc(NC(=O)/C=C/c2ccc(O)c(O)c2)cc1 | 84 µM (≈ 32.2 µg/mL) | > 84 µM
CCCCCCCCOc1ccc(NC(=O)[C@]2(O)C[C@@H](O)[C@@H](O)[C@H](OC(=O)/C=C/c3ccc(O)c(O)c3)C2)cc1 | 14 µM (≈ 7.81 µg/mL) | 41 µM
CCCCCCCCOc1ccc(NC(=O)C(CC(=O)O)NC(=O)[C@]2(O)C[C@@H](O)[C@@H](O)[C@H](OC(=O)/C=C/c3ccc(O)c(O)c3)C2)cc1 (some centres undefined) | 48 µM (≈ 32.3 µg/mL) | > 48 µM
CCCCCCCCOc1ccc(NC(=O)C(NC(=O)/C=C/c2ccc(O)c(O)c2)C(C)O)cc1 (centres undefined) | 8.3 µM (≈ 4.02 µg/mL) | > 66 µM
CCCCCCCCOc1ccc(NC(=O)C(CCCN)NC(=O)[C@]2(O)C[C@@H](O)[C@@H](O)[C@H](O)C2)cc1 (some centres undefined) | 16 µM (≈ 8.15 µg/mL) | 53 µM
